Published values from different studies.
Protocols differ between the studies behind these lines.
KCNH2: Voltage-gated inwardly rectifying potassium channel KCNH2 (KCNH2, Homo sapiens, UniProt Q12809)

| Compound | tested on | assay | test system | conditions | endpoint | result |
| --- | --- | --- | --- | --- | --- | --- |
| O=C(COc1ccc(Cl)cc1)NC12CC(c3nnc([C@H]4C[C@@H](OC(F)(F)F)C4)o3)(C1)C2 |  |  | human, plasma | oral, 800 mg, single dose, fasted, healthy volunteers | Tmax | 36 h |
| C[C@H]1Oc2cc(cnc2N)-c2c(nn(C)c2C#N)CN(C)C(=O)c2ccc(F)cc21 |  |  | male Sprague-Dawley rat, plasma | oral, 5 mg/kg, single dose | MRT(0-inf) | 8.14 h |
| NC(=O)c1ncn([C@@H]2O[C@H](CO)[C@@H](O)[C@H]2O)n1 | RD | cell growth or viability, MTT |  |  | CC50 | 104 µM |
| CC(C)n1ncc2c(C(=O)NCC3(C)CNC3)cc(C3CC3)nc21 | RD | cell growth or viability, neutral red |  |  | CC50 | > 100 µM |
| COc1nc(-c2cccc(-c3ccccc3)c2C)ccc1CNCCNC(=O)CCCCCCCCCCC(=O)N1CCN(CCNC(=O)c2cc3c(=O)n4cccc(C)c4nc3n(CCc3cccs3)c2=N)CC1 |  |  | male Sprague-Dawley rat, plasma | intraperitoneal, 4 mg/kg | MRT(0-inf) | 7.2 h |
| CC(=O)N1CCC(C(=O)N2CCN3C(=O)c4cc(-c5ccccc5)ccc4NC(=O)C3C2)CC1 (centres unmarked) | KCNH2 | ion current, inhibitor, patch clamp | HEK293 | 1 µM | inhibition | 5.6% |
| COc1ccc2c(c1)CN(C(=O)CCN1CCC(Cc3ccccc3)CC1)CC[S@@+]2[O-] |  |  | male human, plasma | intravenous, 0.6 mg/kg, healthy volunteers | Tmax | 0 h |
| COc1cc(N)c(Cl)cc1C(=O)NC1CCN(CCCOc2ccc(F)cc2)CC1OC (centres unmarked) | KCNH2 | ion current, inhibitor, patch clamp | HEK293 | 1 nM, pH 7.4 | inhibition | 8.73% |
| Cn1c(=O)c2[nH]cnc2n(C)c1=O |  |  | male Sprague-Dawley rat, plasma | intravenous, 22.5 mg/kg | MRT(0-t) | 2.61 h |
| CCOC(=O)C1=C(CN2CCC[C@@H]2C(=O)Nc2ccc(B(O)O)cc2)NC(c2nccs2)=N[C@H]1c1ccc(F)cc1Br | KCNH2 | ion current, inhibitor, patch clamp | HEK293 | 100 µM, pH 7.4 | inhibition | 94.8% |
| O=C(O)COc1cccc(-c2nc(Nc3ccc4[nH]ncc4c3)c3ccccc3n2)c1 | Bile salt export pump (ABCB11, Homo sapiens, UniProt O95342) | transporter uptake, inhibitor, radiometric |  |  | IC50 | 48.2 µM |
| COc1cc(N)c(Cl)cc1C(=O)NC1CCN(CCCOc2ccc(F)cc2)CC1OC (centres unmarked) | KCNH2 | ion current, inhibitor, patch clamp | HEK293 | 50 nM | inhibition | 60.7% |
| CC(C)n1cc(C#N)c2cc(-n3cc(C(=O)O)cn3)ccc21 |  |  | human, plasma | oral, 50 mg, single dose, fasted, healthy volunteers | Tmax | 2.75 h |
| O=C(Cn1ccnc1[N+](=O)[O-])NCc1ccccc1 | LLC-MK2 | cell growth or viability |  |  | CC50 | 257 µg/mL |
| CN1C[C@H](COc2nccc3c(NCc4ccco4)cc(Cl)nc23)OC1=O | KCNH2 | ion current, inhibitor | HEK293 | 3 µM | inhibition | 7% |
| N[C@H]1C(O)O[C@H](CO)[C@@H](O)[C@@H]1O (some centres unmarked) | Caco-2 | cell growth or viability, CCK-8 |  | 50 mM | viability | 97.9% |
| COc1cccc(OC)c1-c1cc(C(=O)NC2(C(=O)O)C3CC4CC(C3)CC2C4)nn1-c1ccc(C(=O)N(C)CCCN(C)CCCN(C)C(=O)CN2CCN(CC(=O)[O-])CCN(CC(=O)[O-])CCN(CC(=O)[O-])CC2)cc1C(C)C.[177Lu+3] (centres unmarked) | HT-29 |  | stomach | 7 days, tumour-bearing | tracer uptake | 0.09 %ID/g |
